This is a sample that favours compounds with a hit; in the whole collection about 2.1% have one here.
cardiac RTF act: increases calcium sensitivity of human cardiac regulated thin filaments. P19429+P45379. IANBD-labeled TnC RTF fluorescence at EC20 calcium; 0% EC20 calcium, 100% full calcium. activation, % at 7.2 µM. 340,000 compounds, 0.24% hits. AID 493008;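 active means activation above the mean over all tested compounds plus 3 SD, cut at about 30% in these data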;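 further: rise in fluorescence read as greater calcium sensitivity of cardiac thin filaments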
UCH37 inh: blocks the human deubiquitinase UCH37; 330,000 compounds, 0.33% hits; purified proteasome/UCH37, Ub-AMC cleavage fluorescence; inhibition, % (no concentration beside the values); Q9Y5K5; AID 588478;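 active means mean inhibition over replicate wells above about 20%, limit read from the data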;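 further: 0% = compound-free wells with enzyme and 100% = wells lacking proteasome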
Target sequence (Q9Y5K5 whole entry, looked up): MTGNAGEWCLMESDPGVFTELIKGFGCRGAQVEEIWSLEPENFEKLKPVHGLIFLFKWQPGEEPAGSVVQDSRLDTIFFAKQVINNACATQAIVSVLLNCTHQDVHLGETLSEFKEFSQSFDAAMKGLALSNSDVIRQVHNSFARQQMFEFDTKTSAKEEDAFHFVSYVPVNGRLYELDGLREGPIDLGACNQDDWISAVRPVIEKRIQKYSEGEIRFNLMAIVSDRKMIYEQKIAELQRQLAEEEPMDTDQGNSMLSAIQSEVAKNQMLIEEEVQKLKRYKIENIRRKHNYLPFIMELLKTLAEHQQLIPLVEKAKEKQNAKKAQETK
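Material: Human UCH37 enzyme supplied as purified proteasome complex | Schedule: 30 min compound-proteasome preincubation then 25 min substrate reaction, room temperature | Detection: AMC fluorescence from Ub-AMC cleavage, excitation 355 nm, emission 460 nm | Benchmarks: Wells without proteasome as full block, compound-free enzyme plus substrate as uninhibited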
Efflux pump inh: blocks antifungal efflux pumps in multiplex yeast assay; S. cerevisiae Candida pump triplex, Nile Red efflux; AID 485275; inhibition, % at 10 µM; 330,000 compounds, 0.44% hits;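 active means plate passing quality check with inhibition over a set limit, or well fluorescence over plate mean plus 4 SD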;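 further: Nile Red retained in pooled yeast measured as flow cytometry median fluorescence; 0% = buffer negative control and 100% = Enniatin B positive control; higher means more Nile Red kept so more efflux inhibition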
Cardiac RTF inh: cardiac RTF calcium desensitization; inhibition, % at 7.15 µM; IANBD-labeled cardiac RTF, Ca2+ fluorescence; AID 493244; 340,000 compounds, 0.12% hits; P19429+P45379;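 active means inhibition above the mean inhibition of all tested compounds plus 3 SD, cut at about 17% in these data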;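 further: assay run at fixed EC70 calcium of 1.6 mM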
Mot1-301 SUMO: SUMOylation pathway inhibition by Mot1-301 growth rescue. S. cerevisiae Mot1-301 growth rescue, ATP luminescence, 38.5C; percent above DMSO median, 100 means doubled. AID 2716. 320,000 compounds, 1% hits. growth rescue, % at 18.8 µM;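 active means every valid replicate shows activation above 250% relative to neutral control wells; inactive means the rest, any valid replicate at or below 250%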;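 further: OY570 slx delta 5 strain wells were the positive control but not used for scaling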
ARNT-TACC3 inh: disruptors of human ARNT/TACC3 interaction; Q9Y6A5; AlphaScreen His-ARNT PAS-B/GST-TACC3 binding, luminescence; TACC3 fragment carries E629A point mutation; inhibition, % at 9.99 µM; 390,000 compounds, 0.66% hits; AID 623870;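 active means mean inhibition of replicates at least 50% and at least half of replicates each reaching 50%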;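 further: 0% = complete ARNT plus TACC3 wells and 100% = ARNT alone without TACC3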
Cmpd fluor yeast: counter-screen for efflux pump inhibitors: compound fluorescence | shares compounds with Efflux pump inh | S. cerevisiae AD/pABC3, flow cytometry | fluorescence ratio to DMSO, % at 10 µM | 1,700 compounds, 4% hits;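 active means fluorescence ratio to DMSO above its plate's cutoff, the plate mean ratio plus 5 SD, cut at about 210% in these data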;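 further: unstained yeast with no Nile Red so the signal is compound autofluorescence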
CaMdr1 efflux inh: blocks the Candida albicans Mdr1 efflux pump in yeast | shares compounds with Efflux pump inh | S. cerevisiae AD/CaMDR1, Nile Red efflux, flow cytometry | inhibition, % at 10 µM | 1,700 compounds, 1% hits; in the data active means inhibition above about 26%;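 further: 0% = DMSO vehicle and 100% = reference inhibitor; higher means more Nile Red retained so more efflux inhibition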
Cdr2 pump inh: blocks the Candida albicans Cdr2 efflux pump in yeast; shares compounds with Efflux pump inh; S. cerevisiae AD/CaCDR2, Nile Red retention, flow cytometry; Nile Red retention ratio vs DMSO, % at 10 µM; 1,700 compounds, 4% hits; AID 588520; in the data active means Nile Red retention ratio vs DMSO above about 190%;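 further: higher ratio means more blocking of Cdr2 efflux of the dye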
CaCdr1 efflux inh: blocks the Candida albicans Cdr1 efflux pump in yeast; shares compounds with Efflux pump inh; S. cerevisiae AD/CaCDR1, Nile Red efflux, flow cytometry; inhibition, % at 10 µM; 1,700 compounds, 1% hits; AID 588522;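 active means inhibition above the screen-wide mean plus twice its standard deviation, cut at about 32% in these data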
Numbers without * were called inactive; nt = not tested or not shown.

SMILES	cardiac RTF act	UCH37 inh	Efflux pump inh	Cardiac RTF inh	Mot1-301 SUMO	ARNT-TACC3 inh	Cmpd fluor yeast	CaMdr1 efflux inh	Cdr2 pump inh	CaCdr1 efflux inh
CC(=NNC(=O)c1cc2ccccc2cc1O)C1C(=O)c2ccccc2C1=O	nt	16	nt	nt	nt	nt	nt	nt	nt	nt
N#Cc1ncc(-c2ccc3c(c2)OCCOCCOCCOCCO3)nc1C#N	5	8	9.6*	-9	-13	-3	89	0	112	0
Cc1ccc(S(=O)(=O)Nc2nc3ccccc3nc2N2CCOCC2)cc1	7	10	0	0	46	3	nt	nt	nt	nt
Cc1ccc(C(=O)Nc2ncc3c(n2)CC(c2ccco2)CC3=O)cc1 (centres undefined)	-2	0	9.0*	-5	-1	-3	105	0	89	0
COc1ncccc1C(=O)NC1CCCc2c1cnn2-c1cc(C)cc(C)c1 (centres undefined)	2	2	0	-1	17	-6	100	0	108	0
CCOC(=O)C(NC(=O)CC)(Nc1ccccc1)C(F)(F)F (centres undefined)	-3	1	5.5*	-3	-5	4	93	0	94	0
CC(=O)Nc1sc(N/N=C/c2ccc(C)cc2)nc1-c1ccc(C)cc1	2	nt	0	-8	4	-5	nt	nt	nt	nt
CC1(CC(=O)NN=Cc2ccc(-c3cccc(C(F)(F)F)c3)o2)OCCO1	nt	-4	nt	nt	nt	nt	nt	nt	nt	nt
COCC1CCN(C(=O)c2cc(COc3ccc(-n4cncn4)cc3)on2)C1 (centres undefined)	-8	1	2	-10	3	-11	nt	nt	nt	nt
CC(=NNC(=O)Cc1c(F)cccc1Cl)c1cccnc1	nt	4	nt	nt	nt	nt	nt	nt	nt	nt
Cn1nc(-c2ccccc2)cc1NS(=O)(=O)c1ccccc1	-1	5	0	1	-5	-9	nt	nt	nt	nt
COc1ccc(-c2sc3ccccc3c2-c2ccc(OCCN(C)C)cc2)cc1	-2	0	1	-14	24	11	91	0	97	0
O=C(C[n+]1ccccc1)NN=Cc1ccccc1C(F)(F)F	nt	5	nt	nt	nt	nt	nt	nt	nt	nt
O=C(COC(=O)c1cccs1)NCCN1C(=O)CSC1=O	-5	1	0	1	-9	nt	nt	nt	nt	nt
Cc1nnc(SCc2cc(=O)[nH]c(Nc3nc(C)c4cc(C)c(C)cc4n3)n2)s1	nt	3	1.6*	nt	14	nt	106	0	102	0
Cc1cc(C)nc(SCc2ccc(C(=O)NN=CC3CCCCC3)cc2)n1	nt	1	nt	nt	nt	nt	nt	nt	nt	nt
Cc1occc1C(=O)N(C)CC1CCCN(CCc2ccccc2F)C1 (centres undefined)	-3	1	5.0*	-9	76	-2	113	0	89	0
O=C(CCn1c(=O)c2ccccc2n(Cc2cccc([N+](=O)[O-])c2)c1=O)N1CCc2ccccc2C1	-7	0	13*	-3	3	2	109	0	117	0
COc1ccc(N)cc1C#N	4	5	0.7*	-4	3	-26	100	0	108	0
